These results are taken from article PMC12207910 (European journal of pharmaceutical sciences : official …, 2024).

The subject of data set [1] is human red blood cells (hRBC). Put plainly: Hemolytic activity. The class given is cell-based. The settings on record: concentration at which 50% hemolysis was observed.
A further data set concerns E. coli (ATCC BAA-2452). The class given is cell-based, Escherichia coli. The following applies: E. coli (ATCC BAA-2452).
The subject of data set [2] is E. coli (ATCC BAA-2452) biofilm. Put plainly: Antibiofilm activity, XTT assay. The data set is classed as cell-based, Escherichia coli. The essentials: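 Bacterial suspensions at 5×10^5 CFU/mL in MH broth were grown 24 h at 37 °C to form biofilms, then washed twice with PBS. […] Biofilms were rewashed, then given XTT plus phenazine methosulfate for 1 h in the dark at 37 °C, and A492 was read. Percentage decrease versus untreated wells; triplicate, run twice.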
In general terms: Formazan colour is commonly taken as a measure of viable cells.

Data set [3] relates to E. coli (ATCC 25922) and E. coli (ATCC BAA-2452). Description: Resistance development study, repeated exposure. The class given is cell-based. The following applies: E. coli strains; 18 exposures.
The subject of data set [4] is S. aureus (ATCC 29213). The following applies: highest MIC of three independent experiments.
Data set [5] has as its system P. aeruginosa (ATCC 27883). The following applies: highest MIC of three independent experiments.
The subject of data set [6] is E. coli (ATCC 25922). The settings on record: highest MIC of three independent experiments.
The subject of data set [7] is Escherichia coli (ATCC BAA-2452), NDM-1.
In data set [8] the test system is Klebsiella pneumonia (ATCC 13883).
Data set [9] concerns Klebsiella pneumonia (ATCC BAA-2470), carbapenem resistant. The following applies: Carbapenem resistant strain.
Data set [10] relates to Acinetobacter baumannii (ATCC BAA1605), ciprofloxacin resistant. The following applies: Ciprofloxacin resistant strain.
The subject of data set [11] is Pseudomonas aeruginosa (ATCC 10145).
The subject of data set [12] is Pseudomonas aeruginosa (ATCC BAA-1744), imipenem resistant. The following applies: Imipenem resistant strain.
A further data set relates to MRSA (ATCC BAA-1556). The following applies: cited from earlier work.
Data set [13] has as its system S. aureus (ATCC 29213). The following applies: cited from earlier work.
The subject of data set [14] is P. aeruginosa (ATCC 27883). The settings on record: cited from earlier work.
Data set [15] concerns E. coli (ATCC 25922). The settings on record: cited from earlier work.
The test system of data set [16] is human red blood cells (hRBC). The settings on record: cited from earlier work.

Read-outs that look alike come from different tables or passages of the source. Non-standard residues stand in square brackets, D forms with d. Residues, ends and D or L forms follow the SMILES beside them. Dip = N[C@H](C(=O)O)C(c1ccccc1)c1ccccc1; hArg = N=C(N)NCCCC[C@H](N)C(=O)O; Agp = N=C(N)NC[C@H](N)C(=O)O Some results are limits rather than exact numbers.

On to Polymyxin B, for which the HC50 in data set [1] was more than 500 µg/mL. Besides, the “MIC CaCl2” value in the data set on E. coli (ATCC BAA-2452) (CaCl2 2 mM) is 0.7 mg/L. Further, in the data set on E. coli (ATCC BAA-2452) (KCl […]), the “MIC KCl” value stood at 0.7 mg/L. Also, the “MIC Control” value in the data set on E. coli (ATCC BAA-2452) (MH media without salt ions or serum) worked out at 0.7 mg/L. Further, in the data set on E. coli (ATCC BAA-2452) (MgCl2 1 mM), the “MIC MgCl2” value was found to be 1.5 mg/L. For the same compound, the “MIC NH4Cl” value against E. coli (ATCC BAA-2452) (NH4Cl 6 mM) worked out at 0.7 mg/L. Also, in the data set with E. coli (ATCC BAA-2452) (NaCl 150 mM), the “MIC NaCl” value was 0.7 mg/L. Moreover, the “MIC FBS (25%)” value against E. coli (ATCC BAA-2452) (fetal bovine serum 25%) was 3.1 mg/L. Further, the entries for the “reduction in biofilm mass” value in data set [2] (at 2× the MIC) and in data set [2] (at MIC) were 61% and 46%, respectively. Also, the “change in MIC after repeated exposure (resistance development)” value in data set [3] is “negligible changes in the MIC values”. Further, the “MIC S. aureus (ATCC 29213)” value with S. aureus (ATCC 29213) [4] is 0.7 mg/L. For the same compound, in data set [5], the “MIC P. aeruginosa (ATCC 27883)” value turned out to be 0.7 mg/L. Moreover, the “MIC E. coli (ATCC 25922)” value in the data set on E. coli (ATCC 25922) [6] came to 0.7 mg/L. Besides, the “MIC Escherichia coli (ATCC BAA-2452)” value in [7] stood at 0.7 mg/L. The “MIC Klebsiella pneumonia (ATCC 13883)” value in data set [8] amounted to 6.2 mg/L. Besides, the “MIC Klebsiella pneumonia (ATCC BAA-2470)” value in data set [9] was found to be 1.5 mg/L. Moreover, the “MIC Acinetobacter baumannii (ATCC BAA1605)” value in data set [10] amounted to 0.7 mg/L. Also, in [11], the “MIC Pseudomonas aeruginosa (ATCC 10145)” value came to 0.7 mg/L. Further, the “MIC Pseudomonas aeruginosa (ATCC BAA-1744)” value in [12] stood at 0.7 mg/L.
`N=C(N)NCCC[C@@H]1NC(=O)[C@H](CCCNC(=N)N)NC(=O)[C@H](CCCNC(=N)N)NC(=O)[C@H](C(c2ccccc2)c2ccccc2)NC(=O)[C@H](C(c2ccccc2)c2ccccc2)NC(=O)[C@H](Cc2c[nH]c3ccccc23)NC1=O` [1a, c[Arg-Arg-Arg-Trp-Dip-Dip]] (cyclo([Dip][Dip]RRRW)) came in with an HC50 in data set [1] of 50 µg/mL.
In data set [1], `N=C(N)NCCC[C@@H]1NC(=O)[C@H](CCCNC(=N)N)NC(=O)[C@H](Cc2c[nH]c3ccccc23)NC(=O)[C@H](C(c2ccccc2)c2ccccc2)NC(=O)[C@H](C(c2ccccc2)c2ccccc2)NC(=O)[C@H](CCCNC(=N)N)NC(=O)[C@H](CCCNC(=N)N)NC1=O` [3c, c[Arg-Arg-Arg-Arg-Dip-Dip-Trp]] (cyclo([Dip][Dip]WRRRR)) showed an HC50 of 100 µg/mL.
`N=C(N)NC[C@@H]1NC(=O)[C@H](CNC(=N)N)NC(=O)[C@H](CNC(=N)N)NC(=O)[C@H](C(c2ccccc2)c2ccccc2)NC(=O)[C@H](Cc2c[nH]c3ccccc23)NC(=O)[C@H](C(c2ccccc2)c2ccccc2)NC(=O)[C@H](CNC(=N)N)NC1=O` [7a, c[Agp-Agp-Agp-Agp-Dip-Trp-Dip]] (cyclo([Agp][Agp][Agp][Agp][Dip]W[Dip])) had an HC50 in [1] of 240 µg/mL.
The compound `N=C(N)NCCC[C@@H]1NC(=O)[C@H](CCCNC(=N)N)NC(=O)[C@H](CCCNC(=N)N)NC(=O)[C@H](Cc2c[nH]c3ccccc23)NC(=O)[C@H](C(c2ccccc2)c2ccccc2)NC(=O)[C@H](Cc2c[nH]c3ccccc23)NC(=O)[C@H](CCCNC(=N)N)NC1=O` [5a, c[Arg-Arg-Arg-Arg-Trp-Dip-Trp]] (cyclo([Dip]WRRRRW)) yielded an HC50 in data set [1] of 220 µg/mL.
cyclo(RRRR[Dip][Dip][Dip]) [8a]: in the data set with MRSA (ATCC BAA-1556), the “MIC MRSA (ATCC BAA-1556)” value was 3.1 mg/L. Also, the “MIC S. aureus (ATCC 29213)” value with S. aureus (ATCC 29213) [13] was 3.1 mg/L. In addition, the “MIC P. aeruginosa (ATCC 27883)” value in data set [14] was 12.5 mg/L. Further, the “MIC E. coli (ATCC 25922)” value in the data set on E. coli (ATCC 25922) [15] was 12.5 mg/L. Further, in data set [16], the HC50 is 70 µg/mL.
In the case of c[Arg-Arg-Arg-Arg-Nal-Nal-Nal] [8b], the “MIC MRSA (ATCC BAA-1556)” value in the data set with MRSA (ATCC BAA-1556) is 3.1 mg/L. Further, the “MIC S. aureus (ATCC 29213)” value in the data set with S. aureus (ATCC 29213) [13] was 3.1 mg/L. Also, the “MIC P. aeruginosa (ATCC 27883)” value in [14] is 12.5 mg/L. In addition, in the data set on E. coli (ATCC 25922) [15], the “MIC E. coli (ATCC 25922)” value was 25 mg/L. Besides, in data set [16], the HC50 was 80 µg/mL.
Regarding `N=C(N)NCCC[C@@H]1NC(=O)[C@H](CCCNC(=N)N)NC(=O)[C@H](CCCNC(=N)N)NC(=O)[C@H](C(c2ccccc2)c2ccccc2)NC(=O)[C@H](C(c2ccccc2)c2ccccc2)NC(=O)[C@H](Cc2c[nH]c3ccccc23)NC(=O)[C@H](CCCNC(=N)N)NC1=O` [3a, c[Arg-Arg-Arg-Arg-Trp-Dip-Dip]] (cyclo([Dip][Dip]RRRRW)), in data set [1], the HC50 came to 85 µg/mL.
In the case of `CC(C)C[C@@H]1NC(=O)[C@H](C(c2ccccc2)c2ccccc2)NC(=O)[C@H](CCCNC(=N)N)NC(=O)[C@H](CCCNC(=N)N)NC(=O)[C@H](CCCNC(=N)N)NC(=O)[C@H](CCCNC(=N)N)NC(=O)[C@H](C(c2ccccc2)c2ccccc2)NC1=O` [6a, c[Arg-Arg-Arg-Arg-Dip-Leu-Dip]] (cyclo([Dip]L[Dip]RRRR)), in data set [1], the HC50 came out at 155 µg/mL.
In turn, `N=C(N)NCCC[C@@H]1NC(=O)[C@H](CCCNC(=N)N)NC(=O)[C@H](C(c2ccccc2)c2ccccc2)NC(=O)[C@H](Cc2c[nH]c3ccccc23)NC(=O)[C@H](C(c2ccccc2)c2ccccc2)NC(=O)[C@H](CCCNC(=N)N)NC1=O` [1b, c[Arg-Arg-Arg-Dip-Trp-Dip]] (cyclo([Dip]RRR[Dip]W)) showed an HC50 in data set [1] of 75 µg/mL.
Still for that read-out and setting: the figure for `N=C(N)NCCC[C@@H]1NC(=O)[C@H](CCCNC(=N)N)NC(=O)[C@H](Cc2c[nH]c3ccccc23)NC(=O)[C@H](C(c2ccccc2)c2ccccc2)NC(=O)[C@H](C(c2ccccc2)c2ccccc2)NC(=O)[C@H](CCCNC(=N)N)NC1=O` [1c, c[Arg-Arg-Arg-Dip-Dip-Trp]] (cyclo([Dip][Dip]WRRR)) is 65 µg/mL; for `N=C(N)NCCCC[C@@H]1NC(=O)[C@H](CCCNC(=N)N)NC(=O)[C@H](CCCCNC(=N)N)NC(=O)[C@H](C(c2ccccc2)c2ccccc2)NC(=O)[C@H](Cc2c[nH]c3ccccc23)NC(=O)[C@H](C(c2ccccc2)c2ccccc2)NC(=O)[C@H](CCCNC(=N)N)NC1=O` [7c, c[hArg-Arg-hArg-Arg-Dip-Trp-Dip]] (cyclo([Dip]W[Dip][hArg]R[hArg]R)) it is 160 µg/mL.

By HC50 is commonly meant the concentration giving 50% haemolysis.
